# According to ChEMBL document CHEMBL3580577, “Fragment-based exploration of binding site flexibility in Mycobacterium tuberculosis BioA” (J Med Chem, 2015):
# Assays:
# [1] = tested on: Mycobacterium tuberculosis; assay: Antimycobacterial activity against Mycobacterium tuberculosis BioA-UE strain assessed as growth inhibition after 9 days by Whole cell growth assay in presence of 1000 nM biotin; format: functional, organism-based; conditions: 216 h
# Procedure, shortened: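 Mtb BioA-underexpressing strain pregrown in Sauton's medium with 1000 nM biotin to OD580 1.0–1.2, washed twice in biotin-free Sauton's medium, and seeded at OD580 0.03 in medium with 1000 nM biotin plus 200 ng/mL anhydrotetracycline. Compounds were tested at 2-fold serial dilutions, 1000 to 3.9 µM final, against no-compound controls. OD read after nine days at 37 °C, in triplicate; MIC calculated from growth.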
# [2] = tested on: Mycobacterium tuberculosis; assay: Antimycobacterial activity against Mycobacterium tuberculosis H37Rv assessed as growth inhibition after 9 days by Whole cell growth assay in presence of 1000 nM biotin; format: functional, organism-based; conditions: 216 h
# Procedure, shortened: (§1)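 Virulent H37Rv wild type pregrown in Sauton's medium with 1000 nM biotin to OD580 1.0–1.2, washed twice in biotin-free Sauton's medium, and seeded at OD580 0.03 in biotin-free medium or with 1000 nM biotin added. Compounds were tested at 2-fold dilutions, 1000 to 3.9 µM final, against no-compound controls. OD read after nine days at 37 °C, in triplicate; MIC calculated.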
# [3] = Inhibition of Mycobacterium tuberculosis N-terminal His-tagged BioA assessed as dissociation constant by isothermal titration calorimetry
# Procedure, shortened: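 Isothermal titration calorimetry at 25 °C in 25 mM HEPES pH 7.5, 50 mM NaCl, with 100 µM PLP-saturated His-tagged BioA (E. coli-expressed) in the cell. Ligand at 1.0, 1.5 or 2.0 mM, DMSO matched, given as 2 µL injections 150 s apart with stirring at 750 rpm. First injection discarded; heats of dilution corrected. KD = 1/KA from curve fit, averaged over three replicates.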
# [4] = tested on: Mycobacterium tuberculosis; assay: Inhibition of Mycobacterium tuberculosis N-terminal His-tagged BioA assessed as temperature of denaturation shift by […]
# Procedure, shortened: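 Differential scanning fluorimetry with 0.05 mg/mL holo BioA in 25 mM HEPES pH 7.5, 50 mM NaCl, 5× SYPRO Orange, and 5 mM fragment from 200 mM DMSO stock. Heated 55–100 °C in 0.5 °C steps with 60 s dwell. Tm taken at the first-derivative peak; the shift is against the mean of DMSO-only controls on the same plate. Four replicates, mean with standard error.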
# [5] = tested on: Mycobacterium tuberculosis; assay: Antimycobacterial activity against Mycobacterium tuberculosis H37Rv assessed as growth inhibition after 9 days by Whole cell growth assay; format: functional, organism-based; conditions: 216 h; procedure, shortened: as §1
# [6] = Inhibition of Mycobacterium tuberculosis H37Rv N-terminal His-tagged BioA using KAPA substrate by in vitro biochemical assay
SMILES,IC50 [1],IC50 [2],Kd [3],ΔTm [4],IC50 [5],IC50 [6]
CNCc1ccc(Cn2cccn2)cc1,> 1000 µM,> 1000 µM,11.7 µM,5.3 °C,> 1000 µM,
CC(=O)Nc1ccc2c(c1)C=CC2=O,> 1000 µM,> 1000 µM,21.7 µM,3.6 °C,> 1000 µM,
O=C(c1ccccc1)C1CCNCC1,260 µM,357 µM,41.8 µM,3.6 °C,340 µM,
NCc1ccc(Cn2cc(Cl)cn2)cc1,,,6.8 µM,-11.9 °C,,
O=c1cc(-c2ccccc2F)[nH]c2cc3c(cc12)OCO3,,,,,,0.44 µM
NC(=O)c1ccc(-n2ccnc2)cc1,> 1000 µM,> 1000 µM,15 µM,4.1 °C,> 1000 µM,
NCc1nc2ccccc2s1,368 µM,304 µM,30.3 µM,-6.5 °C,250 µM,
NC(=O)c1ccc(-c2ccccn2)s1,39.2 µM,> 1000 µM,6.9 µM,6.3 °C,249 µM,
